High-throughput results: PubChem, several laboratories
Arr AP2 block – human beta-arrestin and AP2 interaction inhibition | FITC-arrestin peptide / GST-AP2 beads, flow cytometry; AP2 beta2 appendage carries R879A mutation | inhibition, % at 10 µM | 0.31% of 340,000 active | AID 504490;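 active means inhibition above a set limit, near 3 SD of compounds lacking own fluorescence, cut at about 54% in these data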
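System: GST-tagged AP2 beta2-adaptin appendage (R879A) on 4 µm glutathione beads / Reagent: FITC-arrestin peptide, 50 nM / Detection: HyperCyt-sampled flow cytometry, FL1 channel, ex 488/em 535 nm / Timing: 12 min plus 1 h, RT / Buffer or medium: PBS plus Tween 20 (0.05%) and BSA (0.1%)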
NTR1 ag – activates human neurotensin receptor 1; P30989; NTR1-U2OS beta-arrestin-GFP spot imaging, agonist mode; activation, % at 20 µM; 0.17% of 330,000 active;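 active means activation at or above 40% of the spot to cytoplasm intensity ratio, with at least 20 cells analyzed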
PLCg1 inh – inhibitors of human phospholipase C gamma1. P19174. purified PLC-gamma1, fluorogenic substrate, fluorescence. inhibition, % at 12.2 µM. 0.84% of 370,000 active; in the data active means inhibition above about 9.5%
PLC-beta3 inh – blocks human PLC-beta3 enzyme activity; Purified PLC-beta3, fluorogenic substrate, fluorescence; 0.18% of 370,000 active; inhibition, % at 12.2 µM; AID 720704; in the data active means inhibition above about 11%
Target sequence (Q01970 whole entry, looked up): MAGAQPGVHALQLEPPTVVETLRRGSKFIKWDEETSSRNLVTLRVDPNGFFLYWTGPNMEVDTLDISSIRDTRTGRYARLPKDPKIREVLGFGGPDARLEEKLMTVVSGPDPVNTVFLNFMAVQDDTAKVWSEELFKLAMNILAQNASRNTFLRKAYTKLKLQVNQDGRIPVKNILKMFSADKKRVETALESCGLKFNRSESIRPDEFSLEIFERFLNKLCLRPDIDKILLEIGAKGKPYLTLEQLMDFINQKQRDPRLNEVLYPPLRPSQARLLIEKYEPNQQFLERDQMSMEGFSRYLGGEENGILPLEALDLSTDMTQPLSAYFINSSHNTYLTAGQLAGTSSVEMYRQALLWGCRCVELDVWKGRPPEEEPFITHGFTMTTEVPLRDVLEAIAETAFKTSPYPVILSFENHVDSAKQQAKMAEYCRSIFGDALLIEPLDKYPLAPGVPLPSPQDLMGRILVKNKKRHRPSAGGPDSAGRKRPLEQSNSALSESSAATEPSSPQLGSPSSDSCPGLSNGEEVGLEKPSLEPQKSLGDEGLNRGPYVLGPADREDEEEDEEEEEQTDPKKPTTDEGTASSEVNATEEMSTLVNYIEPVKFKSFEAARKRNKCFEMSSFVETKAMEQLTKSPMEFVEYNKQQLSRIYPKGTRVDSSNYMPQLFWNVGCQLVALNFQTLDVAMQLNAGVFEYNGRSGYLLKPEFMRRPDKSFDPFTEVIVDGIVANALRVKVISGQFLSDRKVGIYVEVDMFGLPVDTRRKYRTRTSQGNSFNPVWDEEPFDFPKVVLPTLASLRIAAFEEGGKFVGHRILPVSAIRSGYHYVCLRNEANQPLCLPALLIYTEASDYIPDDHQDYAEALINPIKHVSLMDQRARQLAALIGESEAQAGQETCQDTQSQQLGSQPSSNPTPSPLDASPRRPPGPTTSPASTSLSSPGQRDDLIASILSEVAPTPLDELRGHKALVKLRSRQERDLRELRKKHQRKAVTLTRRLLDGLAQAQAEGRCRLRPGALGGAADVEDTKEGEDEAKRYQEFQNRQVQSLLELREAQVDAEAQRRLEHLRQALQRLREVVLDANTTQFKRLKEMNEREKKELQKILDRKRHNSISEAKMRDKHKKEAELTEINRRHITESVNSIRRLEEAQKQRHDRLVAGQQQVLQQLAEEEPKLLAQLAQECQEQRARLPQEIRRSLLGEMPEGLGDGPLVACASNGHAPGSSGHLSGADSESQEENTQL
Numbers stand for hits; – = inactive; · = not tested or not shown. An excerpt weighted towards active compounds, which were near 1.3% of everything screened.

SMILES	Arr AP2 block	NTR1 ag	PLCg1 inh	PLC-beta3 inh
C[C@@H](N)C(=O)Nc1ccc(Cl)cc1C(=O)c1ccc[nH]1	·	·	–	–
Cc1cccc(NC(=O)CCS(=O)(=O)c2ccccc2)c1C	·	·	–	–
COc1cc2c(cc1OC)C(c1cccs1)N(C(=O)c1cccnc1)CC2 (stereo not drawn)	–	–	9.9	–
CC12CN3CC(C)(CN(C1)C3c1cc(Br)ccc1O)C2=O (stereo not drawn)	–	–	–	–
Cc1cccc(OCC(=O)NCC(=O)N/N=C/c2cc(Br)cc(Br)c2O)c1	–	52	–	–
Cc1ccc(C(O)P(=O)(OC2CCCCC2)OC2CCCCC2)cc1 (stereo not drawn)	–	–	–	–
COc1ccc(OC)c(NC(=O)Nc2cccnc2)c1	–	–	–	–
CCC(C)[C@H](NC(=O)N1CCn2c1nc1ccccc12)C(=O)NCCc1ccccc1 (stereo partly drawn)	–	–	9.9	–
COC(=O)c1ccc(CSc2nnc(N)s2)cc1	–	–	–	–
CCOC(=O)C1=C(Cc2ccc(OC)cc2)C(=O)c2ccccc2C1=O	55	·	·	·
CCCN(CC(=O)Nc1cccc(Br)c1)CC(=O)Nc1ccc(F)c(F)c1F	–	–	–	11
COC(=O)c1ccc2c(=O)n(Cc3ccc(C(=O)NCCCN4CCC(C)CC4)cc3)c(=S)[nH]c2c1	–	–	–	–
Clc1cccc(C2Nc3cccc4cccc(c34)N2)c1	55	–	–	–
COc1cccc(OC)c1OCCCCCCN1CCN(C)CC1	–	–	13	–
Cn1c(=O)cc(OCCCC(=O)Nc2cc(-c3ccncc3)ccn2)c2ccccc21	·	·	–	–
Fc1cccc(F)c1Cn1ccc2ccc(-c3ccc4ccn(Cc5c(F)cccc5F)c4c3)cc21	·	·	–	–
COC(=O)[C@H](C(C)C)N1Cc2nnn(Cc3ccc(C)cc3)c2-c2cc(F)ccc2S1(=O)=O	·	·	–	–
COc1ccccc1N(CC(=O)N/N=C/c1ccc(OCC(=O)NCc2ccco2)cc1)S(=O)(=O)c1ccc(C)cc1	–	–	·	·
Cc1cc(C)c(C)c(OCC(=O)NCC2CCCO2)c1 (stereo not drawn)	–	–	12	–
Cc1ccc(-c2nnn(CCC(=O)N3CCCCC3C)n2)cc1 (stereo not drawn)	–	–	13	–
CC(C)(C)C1CCN2CCCC(c3ccc([N+](=O)[O-])cc3)(C1)C21OCCO1 (stereo not drawn)	·	·	–	–
N#Cc1ccc(/C=C/C(=O)c2ccccc2)cc1	–	61	–	–
O=C1Cc2ccccc2C(=O)N1	·	·	11	–
COc1ccc(S(=O)(=O)N2CCCCCC2)cc1NC(=O)CN1C(=O)CNC1=O	–	–	11	–
O=C(Nc1ccc(Cl)cn1)Nc1ccccc1F	–	–	–	–
SMILES	Arr AP2 block	NTR1 ag	PLCg1 inh	PLC-beta3 inh
COc1ccc(-c2noc(CN(C)Cc3ccccc3)n2)c(OC)c1OC	–	–	–	–
CCCCNc1c(-c2ccc(OC)c(Sc3ccc(OC)cc3)c2)nc2cnccn12	–	–	–	–
O=C(/C=C/c1ccc(Cl)cc1)NC(=S)Nc1ccc(C(=O)O)cc1	–	–	11	–
Brc1ccc(OCCCCCN2CCOCC2)cc1	–	–	9.7	–
C[C@@H]1COc2cccc(NCCO)c2S(=O)(=O)N1	·	·	–	–
CC(C)C[C@H](NC(=O)c1[nH]cnc1C(=O)N[C@@H](C)C(=O)OCc1ccccc1)C(=O)OCc1ccccc1	–	–	11	–
COC(=O)c1ccccc1NC(=O)CN1CCN(c2ccccn2)CC1	–	–	–	–
COc1cc(O)c(C(CC(=O)N2CCCC(C)C2)c2ccccc2)c(OC)c1 (stereo not drawn)	·	·	–	–
Cc1ccc(CN(C(=O)Cn2nnc3ccccc32)C(C(=O)NCc2ccco2)c2ccc(C)o2)cc1 (stereo not drawn)	–	–	–	–
COc1nc(Nc2nc3ccccc3c(=O)[nH]2)nc2ccc(C)cc12	–	–	14	–
O=C(CCc1ccccc1Cl)Nc1cc(S(=O)(=O)N2CCOCC2)ccc1N1CCCC1	–	·	–	–
Cc1noc(C)c1COc1ccc(C(=O)OCc2nnc(-c3ccc(Cl)cc3)o2)cc1	–	–	12	–
COc1cc(/C(C)=N/NC(=O)CSc2nnc(C)s2)ccc1O	–	–	–	–
CCCC1CCC2(CC1)CCC2OC(=S)NCc1cccc(OC)c1 (stereo not drawn)	·	·	–	–
O=C1CCCC/C1=N\Nc1ccc(C2CCCCC2)cc1	·	–	·	·
O=C(NCCc1ccccc1)C(c1cccs1)N(C(=O)c1csnn1)C1CC1 (stereo not drawn)	–	–	–	–
CC(=O)c1cccc(N=C2NC(=O)CS2)c1	–	–	–	–
COC(=O)C1(C)NC(c2ccc(O)cc2)C2C(=O)N(c3ccc(F)cc3)C(=O)C21 (stereo not drawn)	–	–	15	–
O=C(CC(=O)Nc1ccccc1C(F)(F)F)Nc1ccccc1C(F)(F)F	–	–	–	–
C[C@@H]1CN([C@H](C)CO)C(=O)CCCn2cc(nn2)CO[C@H]1CN(C)S(=O)(=O)c1cn(C)cn1	·	·	–	–
CCc1cc2c(SCC(=O)c3ccc(Cl)s3)ncnc2s1	–	–	10	–
CCOC(=O)C1=C(Cc2ccc(C)cc2)C(=O)c2ccccc2C1=O	·	–	–	–
CCOC(=O)c1c(C)[nH]c(C(=O)CN2C(=O)NC(C)(C)C2=O)c1C	–	–	–	–
C#CCOCCOCCOCCNc1nc(N2CCOCC2)nc(N2CCN(C(=O)[C@H]([C@@H](C)CC)n3cc(CCCN=C(N)N)nn3)CC2)n1	–	–	10	–
CC(=O)OCCCNc1cc(Sc2nc3ccccc3s2)c2nonc2c1[N+](=O)[O-]	–	–	·	·
SMILES	Arr AP2 block	NTR1 ag	PLCg1 inh	PLC-beta3 inh
O=C1C=CC(=O)c2c(O)c(CO)c(CO)c(O)c21	58	·	–	–
CC(C)C[C@H](NC(=O)c1[nH]cnc1C(=O)N[C@@H](C)C(=O)OC(C)(C)C)C(=O)OCc1ccccc1	–	–	–	–
Cn1cc(C(=O)c2ccc(Cl)cc2Cl)cc1C(=O)N/N=C(\N)COc1ccc(Cl)cc1Cl	–	–	12	–
CN1CCCN(C(=O)C2CCN(c3ncnc4c3sc3cccc(F)c34)CC2)CC1	·	·	–	–
COc1ccc(CNC(=O)c2c(N)[nH]c(C(=O)c3ccccc3)c2-c2ccc3ccccc3c2)cc1OC	·	·	–	–
Cc1cc(NS(=O)(=O)c2ccc(NC(=O)CSc3nc4sc(C)c(C)c4c(=O)n3Cc3ccco3)cc2)nc(C)n1	·	·	–	–
O=C(CN1C(=O)NC2(CCCCC2)C1=O)Nc1ccc2c(c1)OCCCO2	–	–	9.6	–
Cc1ccc2c(c1)N(S(=O)(=O)c1ccc(CN3C(=O)c4cccnc4C3=O)s1)CCO2	–	–	12	–
CC(C)COC(=O)c1ccc(NC(=O)C2C3CCC(C3)C2C(=O)O)cc1 (stereo not drawn)	–	–	–	–
COc1ccccc1C(=O)NC(=Nc1nc2ccccc2o1)NC(=O)c1ccccc1OC	–	40	–	–
CNC[C@H](CC1CCCCC1)NC[C@H](Cc1ccccc1)NCCC12CC3CC(CC(C3)C1)C2	–	–	10.0	–
